Data as given in ChEMBL document CHEMBL3351393, “iNOS inhibitory activity of sesquiterpenoids and a monoterpenoid from the rhizomes of Curcuma wenyujin” (J Nat Prod, 2014).

Columns and labels:
[1] = system: RAW264.7; test: Inhibition of LPS-induced NO production in mouse RAW264.7 cells by Griess assay; format: functional, cell-based
In short: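 RAW 264.7 mouse macrophages were seeded at 1 × 10^5 cells/well and left to adhere 2 h at 37 °C in 5% CO2. Nitrite accumulated in the supernatant was measured with Griess reagent, and IC50 values were derived. Hydrocortisone served as positive control.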

[2] = system: RAW264.7; test: Cytotoxicity against mouse RAW264.7 cells by MTT assay; format: cell-based

Row | SMILES | IC50 [1] [µM] | Activity [2]
1 | C=C(C)[C@H]1CC[C@](C)(O)[C@H]1CC(C(=O)O)=C(C)C | 66.5 | Non-toxic
2 | CC(C)=C1C[C@]2(O)[C@@H](CC[C@@H]2C)[C@@](C)(O)CC1=O | 92.4 | Non-toxic
3 | C/C1=C\[C@H](O)C[C@]2(C)O[C@H]2C(=O)c2c(C)coc2C1 | 78.2 | Non-toxic
4 | CC(C)=C1C[C@]2(O)[C@@H](C)CC[C@@H]2[C@@](C)(O)CC1=O | 89.2 | Non-toxic
5 | C=C(C)[C@@H]1CC[C@](C)(O)[C@H]1CC(C(=O)O)=C(C)C | 68.4 | Non-toxic
6 | Cc1coc2c1C(=O)[C@]1(O)[C@@H](C)CC[C@H]1C(CO)=C2 | 47.7 | Non-toxic
7 | C[C@]12CCC(=O)C=C1CC[C@@H]1[C@@H]2[C@@H](O)C[C@@]2(C)[C@H]1CC[C@]2(O)C(=O)CO [HYDROCORTISONE] | 51.4 | 
8 | CC(C)=C1C[C@@]23O[C@]1(O)C[C@@](C)(O)[C@H]2CC[C@H]3C | 87.6 | Non-toxic
9 | CC1=C2C[C@H]3[C@@](C)(O)CC[C@@]34O[C@@]2(C[C@@]4(C)O)OC1=O | 8.5 | Non-toxic
10 | CC1=CC(=O)[C@@H]2C[C@@H]3[C@@](C)(O)CC[C@]13OC2(C)C | 79.8 | Non-toxic
11 | CC(C)=C1C[C@@H]2O[C@H](CC[C@]2(C)O)/C(C)=C/C1=O | 48.6 | Non-toxic
12 | CC(=O)C(C[C@@H]1[C@H](C(C)=O)CC[C@]1(C)O)=C(C)C | 78.7 | Non-toxic
13 | CC1=C2C[C@H]3[C@@](C)(O)CC[C@@]34O[C@@]2(C[C@]4(C)O)OC1=O | 7.6 | Non-toxic
14 | CC1=CC(=O)C[C@@H]2[C@H]1CC[C@@]2(C)O | 77.9 | Non-toxic
